In ChEMBL document CHEMBL4368872, “Synthesis and anticonvulsant activity of phenoxyacetyl derivatives of amines, including aminoalkanols and amino acids” (Medchemcomm, 2018):
The source made the active and inactive calls. No cut-off for these calls is given here.

What was measured:
[1] = Neurotoxicity in CF-1 mouse at 300 mg/kg, ip measured after 0.5 hrs by rotarod test; assay type: toxicity, organism-based; conditions: in vivo
Procedure, shortened: (§1)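 Mice dosed i.p. were placed on a 1 in. knurled rod turning at 6 rpm. Toxicity was scored as failure to keep balance for at least 1 min, i.e. falling off three or more times. Results are reported as animals showing toxicity / animals tested at each time point.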

[2] = Neurotoxicity in CF-1 mouse at 100 mg/kg, ip measured after 1 hr by rotarod test; assay type: toxicity, organism-based; conditions: in vivo; procedure, shortened: as §1
[3] = Neurotoxicity in Sprague-Dawley rat at 30 mg/kg, po measured after 2 hrs by rotarod test; assay type: toxicity, organism-based; conditions: in vivo
Procedure, shortened: (§2)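 Rat neurotoxicity after i.p. or p.o. dosing was scored as animals impaired / animals tested at each time point. For p.o. dosing, TD50 was obtained by probit analysis.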

[4] = Neurotoxicity in Sprague-Dawley rat at 30 mg/kg, po measured after 4 hrs by rotarod test; assay type: toxicity, organism-based; conditions: in vivo; procedure, shortened: as §2
Mus musculus [5] = assay: Anticonvulsant activity in CF-1 mouse model of maximal electroshock-induced seizure assessed as suppression of tonic hind limb extension at 30 mg/kg, ip measured at 4 hrs post dose; assay type: functional, organism-based
Procedure, shortened: (§3)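 Mice dosed i.p. and given maximal electroshock at 50 mA. Read-out is protection, reported as number protected / number tested at 0.25, 0.5, 1 and 4 h after dosing.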

Rattus norvegicus [6] = assay: Anticonvulsant activity in Sprague-Dawley rat model of maximal electroshock-induced seizure assessed as suppression of tonic hind limb extension at 30 mg/kg, po measured at 2 hrs post dose; assay type: functional, organism-based
Procedure, shortened: (§4)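 Rats given 30 mg/kg p.o. and tested by maximal electroshock at 150 mA. Scored as number protected / number tested (4 per group) at 0.25, 0.5, 1, 2 and 4 h after dosing.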

Mus musculus [7] = assay: Anticonvulsant activity in CF-1 mouse model of subcutaneous pentylenetetrazole-induced seizure assessed as reduction in convulsions at 30 mg/kg, ip measured at 4 hrs post dose; assay type: functional, organism-based
Procedure, shortened: (§5)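 Mice dosed i.p., then given pentylenetetrazole 85 mg/kg in 0.9% NaCl s.c. into the posterior midline of the neck. Seizures watched for at least 30 min. Scored as protected / tested at 0.5 and 4 h.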

Mus musculus [8] = assay: Anticonvulsant activity in CF-1 mouse model of subcutaneous pentylenetetrazole-induced seizure assessed as reduction in convulsions at 300 mg/kg, ip measured at 4 hrs post dose; assay type: functional, organism-based; procedure, shortened: as §5
Mus musculus [9] = assay: Anticonvulsant activity in CF-1 mouse model of maximal electroshock-induced seizure assessed as suppression of tonic hind limb extension at 300 mg/kg, ip measured at 4 hrs post dose; assay type: functional, organism-based; procedure, shortened: as §3
Mus musculus [10] = assay: Anticonvulsant activity in CF-1 mouse model of maximal electroshock-induced seizure assessed as suppression of tonic hind limb extension at 30 mg/kg, ip measured at 0.5 hrs post dose; assay type: functional, organism-based; procedure, shortened: as §3
[11] = Neurotoxicity in Sprague-Dawley rat at 30 mg/kg, po measured after 0.25 hrs by rotarod test; assay type: toxicity, organism-based; conditions: in vivo; procedure, shortened: as §2
[12] = Neurotoxicity in Sprague-Dawley rat at 30 mg/kg, po measured after 1 hr by rotarod test; assay type: toxicity, organism-based; conditions: in vivo; procedure, shortened: as §2
Mus musculus [13] = assay: Anticonvulsant activity in CF-1 mouse model of maximal electroshock-induced seizure assessed as suppression of tonic hind limb extension at 100 mg/kg, ip measured at 1 hr post dose; assay type: functional, organism-based; procedure, shortened: as §3
Mus musculus [14] = assay: Anticonvulsant activity in CF-1 mouse model of maximal electroshock-induced seizure assessed as suppression of tonic hind limb extension at 100 mg/kg, ip measured at 0.5 hrs post dose; assay type: functional, organism-based; procedure, shortened: as §3
Mus musculus [15] = assay: Anticonvulsant activity in CF-1 mouse model of subcutaneous pentylenetetrazole-induced seizure assessed as reduction in convulsions at 100 mg/kg, ip measured at 4 hrs post dose; assay type: functional, organism-based; procedure, shortened: as §5
Mus musculus [16] = assay: Anticonvulsant activity in CF-1 mouse model of subcutaneous pentylenetetrazole-induced seizure assessed as reduction in convulsions at 30 mg/kg, ip measured at 0.5 hrs post dose; assay type: functional, organism-based; procedure, shortened: as §5
Rattus norvegicus [17] = assay: Anticonvulsant activity in Sprague-Dawley rat model of maximal electroshock-induced seizure assessed as suppression of tonic hind limb extension at 30 mg/kg, po measured at 1 hr post dose; assay type: functional, organism-based; procedure, shortened: as §4
[18] = Neurotoxicity in Sprague-Dawley rat at 30 mg/kg, po measured after 0.5 hrs by rotarod test; assay type: toxicity, organism-based; conditions: in vivo; procedure, shortened: as §2
[19] = Neurotoxicity in CF-1 mouse at 300 mg/kg, ip measured after 4 hrs by rotarod test; assay type: toxicity, organism-based; conditions: in vivo; procedure, shortened: as §1
Mus musculus [20] = assay: Anticonvulsant activity in CF-1 mouse model of maximal electroshock-induced seizure assessed as suppression of tonic hind limb extension at 300 mg/kg, ip measured at 0.5 hrs post dose; assay type: functional, organism-based; procedure, shortened: as §3
[21] = Neurotoxicity in CF-1 mouse at 30 mg/kg, ip measured after 0.5 hrs by rotarod test; assay type: toxicity, organism-based; conditions: in vivo; procedure, shortened: as §1
Mus musculus [22] = assay: Anticonvulsant activity in CF-1 mouse model of subcutaneous pentylenetetrazole-induced seizure assessed as reduction in convulsions at 100 mg/kg, ip measured at 0.5 hrs post dose; assay type: functional, organism-based; procedure, shortened: as §5
Mus musculus [23] = assay: Anticonvulsant activity in CF-1 mouse model of maximal electroshock-induced seizure assessed as suppression of tonic hind limb extension at 100 mg/kg, ip measured at 4 hrs post dose; assay type: functional, organism-based; procedure, shortened: as §3
[24] = Neurotoxicity in CF-1 mouse at 30 mg/kg, ip measured after 4 hrs by rotarod test; assay type: toxicity, organism-based; conditions: in vivo; procedure, shortened: as §1
Mus musculus [25] = assay: Anticonvulsant activity in CF-1 mouse model of subcutaneous pentylenetetrazole-induced seizure assessed as reduction in convulsions at 300 mg/kg, ip measured at 0.5 hrs post dose; assay type: functional, organism-based; procedure, shortened: as §5
Salmonella typhimurium [26] = assay: Antimutagenic activity against Salmonella typhimurium TA100 assessed as inhibition of NaN3-induced mutation at 50 ug/plate preincubated for 30 mins followed by top agar addition and measured after 48 hrs in presence of liver S9 fraction by Ames test relative to control; assay type: organism-based; conditions: salmonella enterica subsp. enterica serovar typhimurium, s9, 48 h
[27] = Mutagenicity in Salmonella typhimurium TA1535 assessed as mutagenicity index at 50 to 500 ug/plate preincubated for 30 mins followed by top agar addition and measured after 48 hrs in absence of liver S9 fraction by Ames test; assay type: toxicity; conditions: salmonella enterica subsp. enterica serovar typhimurium, s9, 48 h
Procedure, shortened: (§6)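 Ames plate incorporation in S. typhimurium TA100 or TA1535, with or without S9. Overnight culture, compound in DMSO (50–500 µg per plate) and buffer or S9 mix preincubated 30 min at 37 °C, then top agar on glucose minimal agar. Incubated 48 h at 37 °C, revertants counted in triplicate. Vehicle negative control; NaN3 (−S9) and 2AA (+S9) positive controls. MI = revertants with compound / negative-control revertants; MI ≥ 2 with dose-response counts as positive.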

[28] = Mutagenicity in Salmonella typhimurium TA1535 assessed as mutagenicity index at 50 to 500 ug/plate preincubated for 30 mins followed by top agar addition and measured after 48 hrs in presence of liver S9 fraction by Ames test; assay type: toxicity, subcellular; conditions: salmonella enterica subsp. enterica serovar typhimurium, s9, 48 h; procedure, shortened: as §6
Salmonella typhimurium [29] = assay: Antimutagenic activity against Salmonella typhimurium TA1535 assessed as inhibition of NaN3-induced mutation at 500 ug/plate preincubated for 30 mins followed by top agar addition and measured after 48 hrs in presence of liver S9 fraction by Ames test relative to control; assay type: organism-based; conditions: salmonella enterica subsp. enterica serovar typhimurium, s9, 48 h
Salmonella typhimurium [30] = assay: Antimutagenic activity against Salmonella typhimurium TA100 assessed as inhibition of NaN3-induced mutation at 500 ug/plate preincubated for 30 mins followed by top agar addition and measured after 48 hrs in presence of liver S9 fraction by Ames test relative to control; assay type: organism-based; conditions: salmonella enterica subsp. enterica serovar typhimurium, s9, 48 h
[31] = Neurotoxicity in CF-1 mouse at 100 mg/kg, ip measured after 0.5 hrs by rotarod test; assay type: toxicity, organism-based; conditions: in vivo; procedure, shortened: as §1
[32] = Neurotoxicity in CF-1 mouse at 100 mg/kg, ip measured after 4 hrs by rotarod test; assay type: toxicity, organism-based; conditions: in vivo; procedure, shortened: as §1
Salmonella typhimurium [33] = assay: Antimutagenic activity against Salmonella typhimurium TA1535 assessed as inhibition of NaN3-induced mutation at 100 ug/plate preincubated for 30 mins followed by top agar addition and measured after 48 hrs in presence of liver S9 fraction by Ames test relative to control; assay type: organism-based; conditions: salmonella enterica subsp. enterica serovar typhimurium, s9, 48 h
Salmonella typhimurium [34] = assay: Antimutagenic activity against Salmonella typhimurium TA100 assessed as inhibition of NaN3-induced mutation at 250 ug/plate preincubated for 30 mins followed by top agar addition and measured after 48 hrs in presence of liver S9 fraction by Ames test relative to control; assay type: organism-based; conditions: salmonella enterica subsp. enterica serovar typhimurium, s9, 48 h
Salmonella typhimurium [35] = assay: Antimutagenic activity against Salmonella typhimurium TA100 assessed as inhibition of NaN3-induced mutation at 100 ug/plate preincubated for 30 mins followed by top agar addition and measured after 48 hrs in presence of liver S9 fraction by Ames test relative to control; assay type: organism-based; conditions: salmonella enterica subsp. enterica serovar typhimurium, s9, 48 h
[36] = Mutagenicity in Salmonella typhimurium TA100 assessed as mutagenicity index at 50 to 500 ug/plate preincubated for 30 mins followed by top agar addition and measured after 48 hrs in absence of liver S9 fraction by Ames test; assay type: toxicity; conditions: salmonella enterica subsp. enterica serovar typhimurium, s9, 48 h; procedure, shortened: as §6
Salmonella typhimurium [37] = assay: Antimutagenic activity against Salmonella typhimurium TA1535 assessed as inhibition of NaN3-induced mutation at 250 ug/plate preincubated for 30 mins followed by top agar addition and measured after 48 hrs in presence of liver S9 fraction by Ames test relative to control; assay type: organism-based; conditions: salmonella enterica subsp. enterica serovar typhimurium, s9, 48 h
Salmonella typhimurium [38] = assay: Antimutagenic activity against Salmonella typhimurium TA1535 assessed as inhibition of NaN3-induced mutation at 50 ug/plate preincubated for 30 mins followed by top agar addition and measured after 48 hrs in presence of liver S9 fraction by Ames test relative to control; assay type: organism-based; conditions: salmonella enterica subsp. enterica serovar typhimurium, s9, 48 h
[39] = Mutagenicity in Salmonella typhimurium TA100 assessed as mutagenicity index at 50 to 500 ug/plate preincubated for 30 mins followed by top agar addition and measured after 48 hrs in presence of liver S9 fraction by Ames test; assay type: toxicity, subcellular; conditions: salmonella enterica subsp. enterica serovar typhimurium, s9, 48 h; procedure, shortened: as §6

SMILES	Activity [1]	Activity [2]	Activity (Mus musculus [5])	Activity (Mus musculus [7])	Activity (Mus musculus [8])	Activity (Mus musculus [9])	Activity (Mus musculus [10])	Activity (Mus musculus [13])	Activity (Mus musculus [14])	Activity (Mus musculus [15])	Activity (Mus musculus [16])	Activity [19]	Activity (Mus musculus [20])	Activity [21]	Activity (Mus musculus [22])	Activity (Mus musculus [23])	Activity [24]	Activity (Mus musculus [25])	further results
Cc1cccc(C)c1OCC(=O)NC(C)CO (configuration not stated)	Toxic	Non-Toxic	inactive	inactive	inactive	inactive	inactive	inactive	inactive	inactive	inactive	Non-Toxic	Active	Non-Toxic	inactive	inactive	Non-Toxic	inactive	Activity [3]: Non-Toxic; Activity [4]: Non-Toxic; Activity (Rattus norvegicus [6]): inactive; Activity [11]: Non-Toxic; Activity [12]: Non-Toxic; Activity (Rattus norvegicus [17]): inactive; Activity [18]: Non-Toxic
CC[C@@H](CO)NC(=O)COc1c(C)cccc1C	Toxic	Non-Toxic	inactive	inactive	inactive	inactive	inactive	inactive	inactive	inactive	inactive	Non-Toxic	Active	Non-Toxic	inactive	inactive	Non-Toxic	inactive	inhibition (INH) (Salmonella typhimurium [26]): 26%; Activity index [27]: 0.7 to 1.7; Activity index [28]: 0.7 to 1.7; inhibition (INH) (Salmonella typhimurium [29]): 24%; inhibition (INH) (Salmonella typhimurium [30]): 43%; Activity [31]: Non-Toxic; Activity [32]: Non-Toxic; inhibition (INH) (Salmonella typhimurium [33]): 22%; inhibition (INH) (Salmonella typhimurium [34]): 28%; inhibition (INH) (Salmonella typhimurium [35]): 34%; Activity index [36]: 0.7 to 1.7; inhibition (INH) (Salmonella typhimurium [37]): 19%; inhibition (INH) (Salmonella typhimurium [38]): 12%; Activity index [39]: 0.7 to 1.7
